From PubChem BioAssay
CD11b adhes enh: enhancers of CD11b/CD18 adhesion to fibrinogen, primary screen, K562 cells, luminescence; Integrin beta-2 (Homo sapiens) + Integrin alpha-M (Homo sapiens), P05107+P11215; ATPlite luminescence; activation, % at 10 µM; hit rate 0.07% among 93,000;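 active means 10 µM primary screen giving 50% or more activity, confirmed by 40% or more on retest at that dose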
Target sequence (P05107 whole entry, looked up, other chains not shown): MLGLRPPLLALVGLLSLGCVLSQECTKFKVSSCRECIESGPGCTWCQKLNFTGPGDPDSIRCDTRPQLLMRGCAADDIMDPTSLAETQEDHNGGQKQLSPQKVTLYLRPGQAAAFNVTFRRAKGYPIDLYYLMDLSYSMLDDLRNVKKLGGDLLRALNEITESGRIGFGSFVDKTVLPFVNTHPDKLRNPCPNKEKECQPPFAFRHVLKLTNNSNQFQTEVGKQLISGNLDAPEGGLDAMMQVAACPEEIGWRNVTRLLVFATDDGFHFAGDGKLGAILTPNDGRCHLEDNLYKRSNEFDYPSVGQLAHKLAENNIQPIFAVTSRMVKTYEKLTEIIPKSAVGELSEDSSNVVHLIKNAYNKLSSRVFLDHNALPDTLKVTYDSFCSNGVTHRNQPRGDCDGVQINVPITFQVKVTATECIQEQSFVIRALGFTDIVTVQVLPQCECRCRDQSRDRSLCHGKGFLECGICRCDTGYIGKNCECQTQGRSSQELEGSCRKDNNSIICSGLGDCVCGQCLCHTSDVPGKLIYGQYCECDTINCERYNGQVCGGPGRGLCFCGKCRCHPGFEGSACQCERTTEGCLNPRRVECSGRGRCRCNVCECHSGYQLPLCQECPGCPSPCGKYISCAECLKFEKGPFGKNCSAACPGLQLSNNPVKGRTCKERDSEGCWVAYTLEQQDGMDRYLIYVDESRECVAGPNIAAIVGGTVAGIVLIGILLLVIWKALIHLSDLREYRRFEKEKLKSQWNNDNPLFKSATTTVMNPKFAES
E coli WT exp: growth inhibitors of wild-type E. coli, primary screen, strain BW25113, expanded library, OD600; OD600 absorbance; growth inhibition, % at 100 µM; hit rate 0.15% among 98,000; AID 710, 2007;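 active means growth inhibition above about 50% at one test dose, limit read from the data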;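 further: growth measured after 20 h incubation at 37 °C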
Mac1 fbg inh: inhibitors of CD11b/CD18 adhesion to fibrinogen, primary screen, K562 cells, luminescence; inhibition, % at 10 µM; ATPlite luminescence; Mn2+ added to activate the integrin; hit rate 0.54% among 93,000; Integrin beta-2 (Homo sapiens) + Integrin alpha-M (Homo sapiens), P05107+P11215;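 active means primary inhibition of 50% or more at 10 µM, then 40% or more on retest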
Ecoli tolC: growth inhibitors of E. coli tolC mutant, primary screen, strain BW25113 ΔtolC::kan, 384-well | hit rate 2.2% among 65,000 | OD615 | growth inhibition, % at 10 µM (by protocol);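 active means growth inhibition at or above a cutoff equal to the mean over every tested compound plus 3 SD, cut at about 60% in these data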;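 further: growth measured after 20 h incubation at 37 °C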
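Test system: tolC-deleted E. coli BW25113 | Medium: LB with kanamycin 50 µg/mL | Compound dosing: Single concentration, 10 µM final per compound | Schedule: 37 °C, 20 h exposure | Measured by: OD at 615 nm | Evaluation: Percent growth inhibition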
Phagocyt inh: inhibitors of macrophage phagocytosis, primary screen, imaging, J774A.1 cells, IgG beads; J774A.1 macrophage IgG-bead phagocytosis; inhibition, % at 5 µM; AID 1029, 2008; hit rate 0.07% among 110,000;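 active means inhibition above the mean of the plate negative controls plus 5 SD, cut at about 13% in these data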;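 further: phagocytic index as fraction of beads internalized from green versus red external bead signal; plate controls were DMSO negative control for no effect and cytochalasin-D positive control for full effect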
* hit, by the source's call; . = no result shown. The sample as a whole holds a higher share of hits than the screen did.

SMILES	CD11b adhes enh	E coli WT exp	Mac1 fbg inh	Ecoli tolC	Phagocyt inh
CCCc1noc2c1/C(=N\O)CC(CC(C)SCC)C2 (centres undefined)	0.3	13.0	15.8	46.4	-0.4
Clc1ccc(C(c2nnnn2C2CCCCC2)N(Cc2cccnc2)Cc2ccco2)cc1 (centres undefined)	.	.	.	69.3*	.
O=C(CCCOc1ccc(Cl)cc1Cl)N1CCN(c2ccccn2)CC1	-2.2	-11.0	16.4	73.2*	-1.5
Cc1cccc(-n2ncc3c(NCc4ccc5c(c4)OCO5)ncnc32)c1	-1.6	0.0	10.6	75.8*	5.1
Cc1cccc(Cn2c(=O)n(CCCC(=O)NCc3ccco3)c(=O)c3ccccc32)c1	.	.	.	20.2	-2.7
CC(C)c1nnc(NC(=O)c2c(O)c3cccc4c3n(c2=O)CC4)s1	.	.	.	100.0*	.
CC(C)CN1C(=O)c2ccc(C(=O)Nc3ccccn3)cc2C1=O	-4.7	-3.0	-11.1	10.3	-0.4
CC(=O)Nc1nc(S(=O)(=O)c2ccc(C)cc2)c(Cl)s1	-4.4	2.0	5.1	.	.
Cc1cc(C)c(C#N)c(N2CCN(CCOc3ccc(Cl)cc3)CC2)n1	-0.3	7.0	35.2	100.0*	1.6
O=C(OC(c1ccccc1)c1nccc2ccccc12)c1cc([N+](=O)[O-])cc([N+](=O)[O-])c1 (centres undefined)	-1.2	.	14.2	.	-7.4
Cc1cccc(C(C)C)c1NC(=O)C1CN(S(=O)(=O)c2ccccc2)CCN1S(=O)(=O)c1ccccc1 (centres undefined)	0.1	.	11.7	.	-9.4
OC1(c2cccc(C(F)(F)F)c2)CCN(c2ncnc3c2[nH]c2ccc(F)cc23)CC1	-7.1	-9.0	99.6	100.0*	1.2
Cc1ccc2[nH]c(=O)c(C(c3nnnn3C3CCCC3)N(Cc3cccnc3)Cc3ccco3)cc2c1 (centres undefined)	-0.8	-12.0	-6.9	63.3*	-0.2
Cc1noc(C)c1COc1ccc(C(=O)OCC(=O)NC2CCCCC2C)cc1 (centres undefined)	-3.1	-2.0	7.0	.	0.2
C=CCNC(=S)N1CCN(c2ncc3c(=O)c(C(=O)O)cn(CC)c3n2)CC1	3.4	100.0*	-5.7	.	2.2
COC(=O)C(Nc1ccccc1Cl)(c1cc(C)c(O)c(C)c1)C(F)(F)F (centres undefined)	-4.9	8.0	13.1	.	-1.9
CCONC(=O)Nc1ccccc1	6.7	.	-6.7	.	0.0
O=C1C(=O)c2c(C(=O)c3ccccc3)coc2-c2ccccc21	-0.2	-9.0	59.0*	.	2.1
N#Cc1c(C(F)(F)F)cc(-c2ccc(Cl)cc2)[nH]c1=O	-11.2	18.0	104.1*	.	-0.5
COc1cc(OC)cc(C(=O)NCCCN2CCN(CCCNC(=O)c3cc(OC)cc(OC)c3)CC2)c1	.	.	.	.	-4.4
Cc1nn(Cc2cccc(C(=O)N3CCCC(C)C3)c2)c(C)c1[N+](=O)[O-] (centres undefined)	.	.	.	.	2.0
O=C(Nc1nc(-c2ccccn2)cs1)C1COc2ccccc2O1 (centres undefined)	.	11.0	.	100.0*	.
CCC1=NN2C(=N)/C(=C\c3ccc(SCc4ccco4)o3)C(=O)N=C2S1	-1.3	-17.0	9.7	.	-1.0
O=C(Nc1nc(-c2ccccc2)cs1)C1COc2ccccc2O1 (centres undefined)	13.3	-7.0	31.8	.	1.0
CCCCc1ccc(S(=O)(=O)NCCc2ccncc2)cc1	-8.3	12.0	64.8*	25.2	-2.3
SMILES	CD11b adhes enh	E coli WT exp	Mac1 fbg inh	Ecoli tolC	Phagocyt inh
O=C1C2CCCN2c2ccc(S(=O)(=O)N3CCOCC3)cc2N1Cc1cccc(C(F)(F)F)c1 (centres undefined)	142.2*	6.0	0.7	.	1.9
O=C(c1cccc(S(=O)(=O)N2CCc3ccccc3C2)c1)N1CCN(c2ccc(O)cc2)CC1	.	.	.	.	-3.8
C=CCOc1c(Br)cc(CNc2ccc(NC(=O)C(C)C)c(OC)c2)cc1OCC	.	.	.	.	-5.8
CCCOc1ccc(Br)cc1CSC(=N)N	-7.0	.	101.6*	.	4.1
COc1cc(Cl)c(C)cc1NC(=O)CSc1ccc(NC(C)=O)cc1	4.3	.	2.3	.	-7.0
Cc1ccc(CSc2nc3ccncc3[nH]2)cc1	-9.5	13.0	101.4*	.	-0.4
Cc1c(C(=O)N2CCCCC2)oc2ccc(S(=O)(=O)N3CC(C)CC(C)C3)cc12 (centres undefined)	-6.3	2.0	65.3	90.9*	-0.6
Cc1ccc(OC(=O)c2cccc(S(=O)(=O)N3CCCC3)c2)c(-n2nc3ccccc3n2)c1	-2.7	.	-25.2	.	-11.1
CCn1c(=O)c(C(=O)Nn2c(C)nc3ccccc3c2=O)c(O)c2ccccc21	-0.9	3.0	-1.2	90.9*	0.0
O=C(CCNC(=O)c1ccc(Cl)cc1)Nc1c(F)c(F)cc(F)c1F	.	.	.	.	-12.5
Cc1ccc(NC(=O)CN(C)C(=O)CSc2nc3ccccc3c(=O)n2Cc2ccco2)cc1	-5.0	-8.0	14.9	.	-2.5
COc1ccc(Cl)cc1CN1CCN(c2nc(C)cc(C)c2C#N)CC1	11.5	1.0	-29.0	96.9*	0.6
COc1ccc2nc(SCC(=O)N3CCCCCC3)c(C#N)cc2c1	2.6	-8.0	32.5	25.5	-0.4
CCn1cc(CNC(=O)c2c(-c3c(Cl)cccc3Cl)noc2C)c(C)n1	.	.	.	.	-5.2
Nc1cc(=O)[nH]c(SCc2ccc(Cl)cc2)n1	0.3	6.0	4.3	.	-1.9
CCNC(=S)Nc1nc2c(cc1C(=O)OCC)CCCC2	.	.	.	.	-4.4
COc1ccc(-c2csc(N(CC3CCCO3)C(=O)c3ccco3)n2)cc1 (centres undefined)	.	5.0	.	60.6*	-0.3
CC1=C(C(=O)OCC(C)C)C(c2cc3c(cc2Br)OCO3)NC(=O)N1C (centres undefined)	2.6	6.0	0.2	66.4*	-3.7
CCO/C=C/C(O)(CNC(=O)c1ccc(C(C)(C)C)cc1)C(F)(F)F (centres undefined)	.	.	.	.	1.6
CC(C)(C)c1ccc(S(=O)(=O)Nc2cccc(C3OCCCO3)c2)cc1	.	.	.	.	-6.3
CCCCCOC(=O)c1[nH]c2c(c1C)C(=O)C(C(=O)OC)C(C)C2 (centres undefined)	2.1	-11.0	-29.7	74.7*	-0.2
CCN(CC)c1ccc(/C=C2\CCC(/C=N/NC(=O)c3ccc(=O)n(C)c3)=C2N2CCOCC2)cc1	15.8	.	-6.6	.	-4.9
CCC(C)n1c(=O)c(C(=O)Nc2ccccc2S(N)(=O)=O)c(O)c2ccccc21 (centres undefined)	-2.2	-5.0	-1.2	82.8*	0.3
C=CCNc1ncnc2c1cnn2-c1ccc(Cl)cc1	1.0	-5.0	0.4	-10.8	-0.5
CCOC(=O)N1CCN(C(=O)c2oc3ccc(S(=O)(=O)N4CCCCC4)cc3c2C)CC1	-3.3	9.0	26.6	-1.6	.
COc1ccc(OC)c(NC(=O)c2cc3ccccc3o2)c1	-2.4	-5.0	9.3	-6.7	1.6
CC1CN(c2nc3c(c(=O)n(Cc4ccc(Cl)c(Cl)c4)c(=O)n3C)n2C)CC(C)O1 (centres undefined)	1.8	-1.0	13.2	86.8*	-0.5
